Rows were chosen to be rich in hits. Some 3% of all compounds tested hit in one or more screens of this group.
UBC13 inh – inhibitors of human UBC13 polyubiquitin chain formation | 330,000 compounds, 0.47% hits | inhibition, % at 20 µM | TR-FRET | AID 485273 | P61088; in the data active = inhibition above about 45%, passing the limit was not always enough
SENP6 inh – inhibitors of human SENP6 protease; Recombinant SENP6 catalytic domain, aminoluciferin luminescence; inhibition, % at 10 µM; 330,000 compounds, 1.8% hits;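 active = inhibition above about 50% at the single tested dose, limit read from the data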;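 note: plate controls were DMSO wells with enzyme for no effect and DMSO wells lacking enzyme for full effect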
Apaf1 inhib – blocks human Apaf-1 apoptosome activity; O14727; reconstituted apoptosome caspase-3 activity, DEVD-Rh110 fluorescence; inhibition, % at 20 µM; 330,000 compounds, 0.71% hits; AID 489030; active = inhibition of at least 40% at 20 µM;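 note: plate controls were DMSO wells for no effect and DEVD-CHO caspase inhibitor wells for full effect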
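Material: biochemical Apaf-1 apoptosome reconstitution. Medium: Hepes buffer, pH 7.5. Also added: cytochrome c activation, bis-DEVD rhodamine 110 substrate. Timing: 30 min compound preincubation, 50 min activation, room temperature. Measured by: rhodamine 110 fluorescence at Ex 480/Em 540 nm.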
SENP8 block-1 – blocks human SENP8 cleavage of Nedd8 substrate. AID 602440. inhibition, % at 20 µM. 360,000 compounds, 0.64% hits. recombinant SENP8, Nedd8 substrate fluorescence. Q96LD8; in the data active = inhibition mostly above about 40%, no sharp cut-off; inactive = mostly below about 27%
SENP8 block-2 – blocks the human protease SENP8; Q96LD8; 330,000 compounds, 1.2% hits; purified SENP8, Z-RLRGG-aminoluciferin cleavage, luminescence; inhibition, % at 10 µM; in the data active = inhibition above about 50%
SENP7 block – blocks the human protease SENP7; recombinant SENP7, Z-RLRGG-aminoluciferin luminescence, 40 min; AID 434973; Q9BQF6; 330,000 compounds, 1.5% hits; inhibition, % at 5 µM;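 active = inhibition above about 50% at the single test dose, limit read from the data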;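 note: plate controls were DMSO with enzyme for no effect and no enzyme buffer wells for full effect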
Active calls of the source: *; nt = no result shown.

SMILES | UBC13 inh | SENP6 inh | Apaf1 inhib | SENP8 block-1 | SENP8 block-2 | SENP7 block
Cc1cccc(C)c1OCC(=O)NNC(=S)NC(=O)C1CC1 | 85* | -7 | -5 | 8 | 1 | -4
CC1(O)c2ccccc2C(=O)N1CCc1ccccc1F (centres undefined) | 6 | 4 | 14 | 53* | -4 | 10
Cc1nc2c(-c3ccc(F)cc3)c(C)nn2c(C)c1CCC(=O)Nc1ccccc1 | 4 | 61* | 4 | -20 | 3 | 6
COc1ccc(-c2coc3cc(OC)cc(O)c3c2=O)cc1 | -9 | 30 | 0 | 16 | -11 | 63*
COc1ccc(N=Cc2cc(Cc3ccccc3Cl)cc([N+](=O)[O-])c2O)cc1OC | -27 | 45 | 17 | 31 | 22 | 10
CCC(=O)NC(c1cccs1)c1cc([N+](=O)[O-])c2cccnc2c1O (centres undefined) | -60 | 3 | 30 | 66* | 7 | 10
CCOC(=O)[C@@H]1[C@H]2COc3cc(OC)ccc3[C@H]2N2C(=O)N(c3ccc(C)cc3)C(=O)[C@@]12C | -4 | 2 | 20 | 12 | 1 | -3
CCN(CC)S(=O)(=O)c1ccc(Cl)c(NC(=O)COc2ccc(OC)cc2[N+](=O)[O-])c1 | 2 | 1 | -7 | 5 | 9 | 2
Cc1nn(-c2ccccc2)c(Cl)c1/C=C/C(=O)c1ccccc1 | -4 | -3 | 25 | 42* | -14 | 4
Cc1ccc(S(=O)(=O)N2CCN(C(=O)CNC(=O)c3ccc(Cl)cc3)CC2)cc1 | -1 | 4 | -1 | 5 | 6 | -3
O=C1NC(=O)[C@@H]2C3c4ccccc4C=CN3[C@H](C(=O)c3cccs3)[C@H]12 (some centres undefined) | -8 | 31 | 47* | nt | 14 | 15
O=C(CSc1nnc(NC(=O)c2ccc3c(c2)OCO3)s1)NCc1ccco1 | -5 | 3 | 15 | -84 | 0 | 65*
O=C(Nc1ccc(Cl)c(S(=O)(=O)N2CCOCC2)c1)c1cn2ccccc2n1 | -6 | -12 | 10 | 13 | 0 | -14
CN(C)S(=O)(=O)c1cccc(NC(=S)N/N=C/c2ccc(O)c(O)c2O)c1 | nt | nt | nt | 43* | nt | nt
CC(=O)NC(c1ccccc1)c1cc([N+](=O)[O-])c2cccnc2c1O (centres undefined) | -18 | 9 | 3 | 52* | 5 | 7
O=C(c1cc(-c2ccc(Cl)cc2Cl)on1)N1CCN(C(=O)c2ccco2)CC1 | 0 | -15 | 8 | 36 | -4 | 0
Cc1c(C(=O)Nc2cccnc2)oc2ccc(Br)cc12 | 12 | 35 | 7 | 6 | 13 | 13
CCN(CC(=O)Nc1c(F)cccc1F)C(=O)CCCOc1ccccc1 | nt | nt | nt | 3 | nt | nt
Cc1cccc(NC(=O)CN2C(=O)S/C(=C\c3ccc(-c4cccc(C(=O)O)c4C)o3)C2=O)c1 | -4 | -5 | 19 | nt | 3 | 5
CN(C)CCCN(C(=O)c1cc2cc([N+](=O)[O-])ccc2s1)c1nc2cc3c(cc2s1)OCCO3 | 73* | -10 | 24 | 15 | 7 | -7
Cc1ccc(Nc2c([N+](=O)[O-])ccc3c2=NC2(CCCCC2)N=3)cc1 | -260 | 23 | 20 | 44* | 7 | 0
Cn1c(CNC(=O)CCNC(=O)c2cccc(F)c2)cc(=O)n(C)c1=O | 2 | 11 | -4 | 17 | -5 | 2
O=C(c1ccccc1)C1C(=O)c2ccccc2C1=O | -30 | 9 | -14 | 46* | 1 | 12
O=C(Nc1cccc(Cl)c1)c1cccnn1 | 2 | -10 | 6 | 14 | 5 | 0
O=C1c2cc(CO)cc(O)c2C(=O)c2c(O[C@@H]3OC(CO)[C@@H](O)[C@@H](O)[C@@H]3O)cccc21 (some centres undefined) | -110 | 8 | -4 | 54* | -5 | -1
CC1CC(C)CN(C(=O)c2ccc3c(c2)N(Cc2ccccc2)CCS3)C1 (centres undefined) | 25 | 7 | 15 | -415 | 8 | -4
O=C(Nc1ccc2c(c1)OCO2)c1ccc2c(c1)OCO2 | 2 | 86* | -4 | 9 | 67* | 85*

Screening data: PubChem BioAssay, Sanford-Burnham Center for Chemical Genomics
